Laboratory results taken from publication PMC10763047 (Chemical Science, 2023).

How the values were obtained:
p110α [1] = target: p110α (Homo sapiens, UniProt P42336, E545K); experiment: Western blot of p110α degradation in MCF7 cells; type: cell-based; conditions: pretreatment before WJ112-14
Procedure, shortened: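 MCF7 cells (p110α E545K) were exposed to test compound for 6 h, or 6 h and 24 h in some runs. Integrated PI3Kα western blot signals were normalised to α-tubulin and DMSO. SD came from biological triplicates at selected concentrations. Mechanistic runs used pretreatment with bortezomib, MLN4924 or TAK-243, a glutarimide-methylated CRBN-binding-dead analogue, and washout to follow p110α recovery.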

p110α [2] = experiment: Western blot of p110α degradation in a panel of cell lines; type: cell-based; conditions: MCF7 and T47D cell lines

Chain of p110α (Homo sapiens, UniProt P42336, E545K) (P42336 whole entry E545K): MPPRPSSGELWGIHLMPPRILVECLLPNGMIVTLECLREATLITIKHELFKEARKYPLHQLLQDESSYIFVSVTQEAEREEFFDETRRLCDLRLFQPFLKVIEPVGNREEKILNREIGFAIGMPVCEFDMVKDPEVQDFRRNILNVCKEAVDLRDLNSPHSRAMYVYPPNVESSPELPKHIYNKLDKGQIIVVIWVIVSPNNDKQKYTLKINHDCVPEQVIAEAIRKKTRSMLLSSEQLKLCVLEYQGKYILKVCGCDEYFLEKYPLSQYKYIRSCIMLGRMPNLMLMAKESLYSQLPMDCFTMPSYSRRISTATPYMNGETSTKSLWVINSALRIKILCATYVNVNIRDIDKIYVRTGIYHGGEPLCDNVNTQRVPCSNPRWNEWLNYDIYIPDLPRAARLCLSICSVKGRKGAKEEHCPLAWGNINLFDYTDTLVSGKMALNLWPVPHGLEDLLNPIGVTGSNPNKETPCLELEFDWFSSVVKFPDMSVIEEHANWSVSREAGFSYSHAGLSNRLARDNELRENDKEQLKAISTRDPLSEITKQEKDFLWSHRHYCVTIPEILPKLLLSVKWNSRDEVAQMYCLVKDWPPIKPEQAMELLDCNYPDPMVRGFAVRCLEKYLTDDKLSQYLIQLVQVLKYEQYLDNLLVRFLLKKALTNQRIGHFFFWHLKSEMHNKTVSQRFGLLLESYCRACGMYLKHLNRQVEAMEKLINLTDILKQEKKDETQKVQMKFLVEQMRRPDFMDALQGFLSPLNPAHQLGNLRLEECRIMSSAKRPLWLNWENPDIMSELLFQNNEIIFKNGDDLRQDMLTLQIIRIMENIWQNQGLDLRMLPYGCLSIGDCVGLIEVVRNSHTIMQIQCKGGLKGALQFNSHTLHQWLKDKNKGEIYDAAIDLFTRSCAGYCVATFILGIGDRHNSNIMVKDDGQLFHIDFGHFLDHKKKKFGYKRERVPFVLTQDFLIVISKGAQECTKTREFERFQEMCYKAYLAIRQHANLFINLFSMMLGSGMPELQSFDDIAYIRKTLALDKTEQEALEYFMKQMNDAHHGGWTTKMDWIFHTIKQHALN
Chain of p110α (Homo sapiens, UniProt P42336, E545K) (P27986 whole entry partner): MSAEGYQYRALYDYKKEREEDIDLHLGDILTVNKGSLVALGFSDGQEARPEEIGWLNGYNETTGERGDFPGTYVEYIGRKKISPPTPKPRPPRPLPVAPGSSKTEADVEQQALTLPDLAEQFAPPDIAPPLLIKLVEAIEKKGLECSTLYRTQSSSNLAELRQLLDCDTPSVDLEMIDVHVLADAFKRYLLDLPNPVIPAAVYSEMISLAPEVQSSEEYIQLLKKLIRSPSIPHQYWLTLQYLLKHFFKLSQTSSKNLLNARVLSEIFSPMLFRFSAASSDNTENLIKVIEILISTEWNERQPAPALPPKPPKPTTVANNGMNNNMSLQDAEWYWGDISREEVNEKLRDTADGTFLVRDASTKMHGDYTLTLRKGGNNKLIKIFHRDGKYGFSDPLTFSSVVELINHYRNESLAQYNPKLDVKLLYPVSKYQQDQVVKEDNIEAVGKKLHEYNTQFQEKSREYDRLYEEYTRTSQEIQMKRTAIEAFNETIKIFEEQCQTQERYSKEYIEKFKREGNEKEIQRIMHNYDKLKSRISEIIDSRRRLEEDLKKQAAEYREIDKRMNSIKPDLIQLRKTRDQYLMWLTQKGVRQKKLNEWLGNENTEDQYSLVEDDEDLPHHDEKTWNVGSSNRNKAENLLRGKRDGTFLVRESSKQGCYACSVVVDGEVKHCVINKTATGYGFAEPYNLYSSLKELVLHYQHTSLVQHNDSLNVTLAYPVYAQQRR

Row | SMILES | rescue of p110α from WJ112-14 degradation by pretreatment (p110α [1]) | p110α degradation (p110α [2])
1 | NS(=O)(=O)OC[C@@H]1C[C@@H](n2ccc3c(N[C@H]4CCc5ccccc54)ncnc32)C[C@@H]1O [MLN4924] | full rescue of p110α | –
2 | CC(C)C[C@H](NC(=O)[C@H](Cc1ccccc1)NC(=O)c1cnccn1)B(O)O [bortezomib] | full rescue of p110α | –
3 | NS(=O)(=O)OC[C@H]1C[C@@H](Nc2ccnc3cc(-c4cccc(SC(F)(F)F)c4)nn23)[C@H](O)[C@@H]1O [TAK-243] | full rescue of p110α | –
4 | Nc1cccc2c1C(=O)N(C1CCC(=O)NC1=O)C2=O (centres unmarked) [pomalidomide] | rescue of p110α | –
5 | Cc1nc(-c2cn3c(n2)-c2ccc(-c4cnn(C(C)(C)C(N)=O)c4)cc2OCC3)n(C(C)C)n1 [taselisib] | – | inactive
